# Laboratory results from publication PMC4090938 (Molecular cell, 2014).
# How the values were obtained:
# [1] = tested on: Erk-MAP kinase in Grb2-/- mESCs; assay: Erk-MAP kinase activation; assay type: cell-based, mouse; conditions: SU5402 10 μM
# Outline: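 Grb2-/- mouse ES cells (line described previously) were transfected with Lipofectamine LTX. Constructs were WT or chimeric Grb2 in pCAGGS, driven by a β-actin promoter. Cells were selected with puromycin for 48 h before analysis.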
# Ptpn11 = molecular target: T1, Ptpn11 (Mus musculus, UniProt P35235); assay: FLAG IP of FLAG-tagged Grb2 constructs compared with Ptpn11 level in cell lysate; assay type: cell-based; conditions: Ptpn11 in FLAG IP versus cell lysate, mESCs; data not shown
# T1 sequence (P35235 1-593): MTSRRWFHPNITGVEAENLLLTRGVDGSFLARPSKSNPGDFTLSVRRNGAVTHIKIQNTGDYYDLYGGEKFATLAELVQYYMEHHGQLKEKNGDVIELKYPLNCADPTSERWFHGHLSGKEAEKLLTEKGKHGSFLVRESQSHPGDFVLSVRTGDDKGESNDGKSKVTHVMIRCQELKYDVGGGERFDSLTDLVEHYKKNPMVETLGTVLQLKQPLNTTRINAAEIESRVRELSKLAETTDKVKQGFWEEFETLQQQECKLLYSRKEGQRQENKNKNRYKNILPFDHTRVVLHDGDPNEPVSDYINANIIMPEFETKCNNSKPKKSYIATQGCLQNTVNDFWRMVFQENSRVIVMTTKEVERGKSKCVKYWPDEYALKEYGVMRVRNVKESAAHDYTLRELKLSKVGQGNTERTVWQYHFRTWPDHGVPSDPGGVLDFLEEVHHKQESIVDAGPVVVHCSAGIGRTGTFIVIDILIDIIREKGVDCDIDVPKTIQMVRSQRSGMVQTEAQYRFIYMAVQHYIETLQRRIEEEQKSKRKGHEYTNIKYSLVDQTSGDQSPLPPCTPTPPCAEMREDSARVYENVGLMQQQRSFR
# Grb2-/- mESCs = assay: mESC priming; assay type: cell-based, mouse; conditions: Grb2-/- mESCs expressing the construct; Nanog/Dnmt3b expression signature
# Outline: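 Grb2-/- mESCs were transfected (Lipofectamine LTX) with WT or chimeric Grb2 in pCAGGS under a β-actin promoter, then puromycin-selected for 48 h before analysis. Dnmt3b levels were quantified as mean ± standard deviation (n=3). Regular colonies were also immunostained for Nanog and Dnmt3b.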
Molecule,effect on activation of Erk-MAP kinase by chGrb2(Ptpn11_pY580) or WT Grb2 [1],Ptpn11 in the cell engaged (Ptpn11),restoration of mESC priming (Grb2-/- mESCs)
Cc1c[nH]c(/C=C2\C(=O)Nc3ccccc32)c1CCC(=O)O [SU5402],blocked,,
WT Grb2: vector-derived FLAG-tagged wild-type Grb2 adaptor protein,,approximately 20%,reestablished
